Assay outcomes: PubChem, Sanford-Burnham Center for Chemical Genomics
Hits are enriched below; roughly 0.77% of the tested compounds scored in any of these assays.
bIAP inhibitor – bovine intestinal alkaline phosphatase inhibitors, primary screen, selectivity assay for TNAP inhibitor project, biochemical, bovine IAP, CDP-star luminescence; alkaline phosphatase, intestinal [Bos taurus]; purified bovine IAP, 30 min; inhibition, % at 20 µM; 190,000 tested, under 10 active; AID 1019, 2008;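 active = over 50% inhibition of intestinal alkaline phosphatase at 20 µM in the single-dose screen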
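Incubation: 30 min reaction at room temperature / Material: purified bovine intestinal alkaline phosphatase (IAP) enzyme / Input: enzyme at 1/65,000,000 dilution / Dosing: 20 µM single dose / Signal: CDP-star luminescence signal / Reagent: CDP-star chemiluminescent phosphatase substrate, 30 µM final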
mIAP block – inhibitors of mouse IAP, primary screen, biochemical, luminescence, uHTS. inhibition, % at 10 µM. 330,000 tested, 0.2% active. AID 2806, 2010. purified mouse IAP, CDP-Star luminescence, 30 min;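 active = inhibition of at least 40% at 10 µM in the primary screen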
hIAP act – human IAP activators, primary screen, biochemical, luminescence, uHTS. 330,000 tested, 0.16% active. AID 2524, 2010. activation factor at 10 µM. purified human IAP, CDP-Star luminescence, 30 min; active compounds read high; 1 = vehicle-only enzyme, 0 = enzyme-free background. Intestinal-type alkaline phosphatase (Homo sapiens), P09923;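 active = activation factor of the enzyme at least 2-fold when tested at 20 µM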
Target sequence (P09923 whole entry, looked up): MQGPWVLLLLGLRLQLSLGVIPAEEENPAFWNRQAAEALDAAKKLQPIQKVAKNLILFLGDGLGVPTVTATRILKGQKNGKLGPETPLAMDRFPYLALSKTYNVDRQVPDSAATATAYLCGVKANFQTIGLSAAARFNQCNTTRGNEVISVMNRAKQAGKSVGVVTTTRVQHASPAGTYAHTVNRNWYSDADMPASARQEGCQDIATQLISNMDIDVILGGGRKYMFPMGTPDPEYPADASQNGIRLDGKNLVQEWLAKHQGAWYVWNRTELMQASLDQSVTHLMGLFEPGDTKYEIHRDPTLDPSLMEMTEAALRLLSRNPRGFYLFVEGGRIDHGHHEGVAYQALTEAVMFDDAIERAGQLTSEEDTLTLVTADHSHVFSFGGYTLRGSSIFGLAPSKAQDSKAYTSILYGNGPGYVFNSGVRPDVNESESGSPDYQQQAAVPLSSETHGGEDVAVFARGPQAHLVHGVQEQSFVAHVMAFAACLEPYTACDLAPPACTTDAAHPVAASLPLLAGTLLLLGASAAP
mIAP activ – activators of mouse IAP, primary screen, biochemical, luminescence, uHTS | intestinal alkaline phosphatase [Mus musculus] | muIAP, CDP-Star luminescence, 30 min; active compounds read high; 1 = vehicle-only enzyme signal, 0 = enzyme-free wells | activation factor at 10 µM | 330,000 tested, 0.24% active | AID 2805, 2010;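 active = activation factor of at least 2 at 20 µM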
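Assay system: mouse IAP enzyme; reagent: chemiluminescent substrate CDP-Star; dosing: test compounds delivered from DMSO solution; schedule: 30 min at room temperature; measured by: luminescence from enzymatic CDP-Star hydrolysis; controls: DMSO-only wells and no-enzyme negative control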
hIAP block – human IAP inhibitors, primary screen, biochemical, luminescence, uHTS | inhibition, % at 10 µM | Intestinal-type alkaline phosphatase (Homo sapiens), P09923 | 330,000 tested, 0.12% active | AID 2544, 2010 | purified IAP, CDP-Star luminescence, 30 min;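 active = inhibition reaching a set limit with compound at 10 µM in the primary screen, cut at about 35% in these data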
bIAP activator – bovine intestinal alkaline phosphatase activators, primary screen, biochemical, bovine IAP, CDP-star luminescence | activation factor at 20 µM | AID 1016, 2008 | purified bovine IAP, 30 min; active compounds read high; fold of DMSO-control signal, blank-subtracted | alkaline phosphatase, intestinal [Bos taurus] | 200,000 tested, 0.17% active;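 active = activation factor of 2 or more at 20 µM, a signal rise over negative controls twice the positive control's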
hIAP act confirm – human IAP activators, confirmation, biochemical, luminescence, single concentration, uHTS hits; shares compounds with hIAP act; purified IAP, CDP-Star luminescence, 30 min; active compounds read low; activation (%Activity, negative = activation), % at 8.3 µM; 880 tested, 10% active; AID 434926, 2010;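 active = at least twofold enzyme activation in any of six single-dose repeats, which the averaged readout prints as negative percent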
Large screens that a line does not name were inactive (follow-up assays come after a bar, where shown).

O=C(COc1ccc(Cl)cc1)OCC(=O)N1CCCc2ccccc21	mIAP block 43.9, hIAP block 35.8 | hIAP act confirm inactive
O=C(CSc1nnc(NC(=O)c2ccc(S(=O)(=O)N3CCOCC3)cc2)s1)Nc1ccccc1C(F)(F)F	hIAP block 87 | hIAP act confirm inactive
COc1ccc(Oc2cccc(Cl)c2CNC(=O)CCC(=O)O)cc1	none (no result: bIAP inhibitor, bIAP activator)
O=C1c2ccccc2C(=O)C1c1ccc(O)cc1	none
Cc1c(C(=O)N/N=C/c2c(O)ccc3ccccc23)nnn1-c1nonc1N	hIAP act 2 (no result: bIAP inhibitor, bIAP activator) | hIAP act confirm -86
CCOC(=O)C1=C(C)N=c2s/c(=C\c3ccc(O)c([N+](=O)[O-])c3)c(=O)n2C1c1ccccc1OC (centres undefined)	none (no result: bIAP inhibitor, bIAP activator)
O=C(NCc1ccco1)c1nc2c(nnn2Cc2cccc(Cl)c2)c(=O)[nH]1	none
COc1ccc(C2Nc3ccc4ccccc4c3-c3c2c(=O)oc2ccccc32)cc1 (centres undefined)	bIAP activator 3.5
CCSc1nnc(NC(=O)c2ccc3ccccc3n2)s1	hIAP act 2.13 | hIAP act confirm inactive
NS(=O)(=O)c1ccc(NC(=O)c2cc(-c3ccccc3O)n[nH]2)cc1	hIAP act 2 (no result: bIAP inhibitor, bIAP activator) | hIAP act confirm inactive
O=C(NCc1ccc2c(c1)OCO2)c1cc(-c2ccccc2)c(N2CCOCC2)s1	none (no result: bIAP inhibitor, bIAP activator)
O=C(NNC(=S)NC1CCCCC1)c1ccccc1Br	hIAP act 2 (no result: bIAP inhibitor, bIAP activator) | hIAP act confirm -43
CCN(CC)S(=O)(=O)c1ccc(NC(=O)CCC2CCCCC2)cc1	bIAP activator 2.3 (no result: mIAP block, hIAP act, mIAP activ, hIAP block)
CCc1ccccc1-n1nnnc1SCC(=O)Nc1ccc(N2CCN(C)CC2)cc1	none (no result: bIAP inhibitor, bIAP activator)
O=[N+]([O-])c1cc([N+](=O)[O-])c(Oc2cncc(Cl)c2)cc1NC1CCCCCCC1	none (no result: bIAP inhibitor, bIAP activator)
CCc1ccc(-c2nc(CN3CCC(C(=O)NCc4ccccc4OC)CC3)c(C)o2)cc1	bIAP activator 2.6
OC1(c2ccccc2)CNCCc2ccccc21 (centres undefined)	none (no result: bIAP inhibitor, bIAP activator)
COc1ccc2nc(NNC(=O)c3cc(=O)c4ccccc4o3)sc2c1	hIAP act 2.2 | hIAP act confirm inactive
CNC(=O)c1[nH]cnc1C(=O)Nc1ccccn1	hIAP act 2.1 | hIAP act confirm inactive
O=C(CSc1ncccn1)Nc1ccccc1	none
O=C(Nc1cccc(-c2cccc(F)c2)c1)C1CCN(Cc2ccco2)CC1	hIAP act 2.3 (no result: bIAP inhibitor, bIAP activator) | hIAP act confirm inactive
C/C(=N/Nc1ccccc1[N+](=O)[O-])c1ccc([N+](=O)[O-])cc1	hIAP block 36.8 (no result: bIAP inhibitor, bIAP activator) | hIAP act confirm -232.7
COc1ccc(NC(=O)CSc2nc3sc(C)cc3c(=O)n2C)c(OC)c1	none (no result: bIAP inhibitor, bIAP activator)
O=C(COc1nncc2ccccc12)NCC(F)(F)F	none
CCc1cc(-c2n[nH]c(C)c2-c2nc3ccccc3s2)c(O)cc1OCC(=O)NN	hIAP act 2.3, bIAP activator 2 | hIAP act confirm inactive
O=C(O)CNC(=O)c1ccccc1F	none
Cn1cc(CNCc2cnc3ccccn23)c(-c2ccc(Oc3ccccc3)cc2)n1	hIAP act 2.7 | hIAP act confirm inactive
O=C(Cn1cnc2c(OCc3ccccc3)ncnc21)NCCc1c[nH]c2ccccc12	none (no result: bIAP inhibitor, bIAP activator)
NC(=S)N/N=C/c1cccc(O)c1O	hIAP act 2.2 | hIAP act confirm inactive
CCCCCCC(=O)N=Nc1c(O)[nH]c2ccc([N+](=O)[O-])cc12	none
Cn1cccc1/C=C1\SC(=S)N(NC(=O)c2ccccc2O)C1=O	none (no result: bIAP inhibitor, bIAP activator)
COc1ccc(/C=C(/C(=O)c2ccc(Cl)cc2Cl)n2cncn2)cc1	none
CCc1nc2c3cnn(-c4cc(Cl)ccc4C)c3ncn2n1	hIAP block 73 | hIAP act confirm inactive
S=C(NCc1cccnc1)Nc1cccc(Cl)c1	none
O=C1CC(N(Cc2cccs2)C(=O)Nc2ccccc2)C(=O)N1c1ccc(Cl)cc1 (centres undefined)	none
O=C(NNC(=O)c1ccccc1Br)c1ccc2nc[nH]c2c1	hIAP act 2.03 (no result: bIAP inhibitor, bIAP activator) | hIAP act confirm inactive
Cc1ccsc1C(=O)NNC(=S)NC1CCCCC1	hIAP act 2.3 (no result: bIAP inhibitor, bIAP activator) | hIAP act confirm inactive
COc1cccc(NC(=O)CN(C)C(=O)Cc2c(C)nc3ccccc3c2C)c1	none (no result: bIAP inhibitor, bIAP activator)
CCOC(=O)CSc1n[nH]c(-c2ccco2)n1	none
CC(=O)N1[C@H](C)C=C[C@]1(Cc1ccccc1)C(=O)NCCc1c[nH]c2ccccc12	none (no result: bIAP inhibitor, bIAP activator)
Cc1ccc(-c2ccc(C)c(N)c2C)c(C)c1N	none
CCc1cc(C(=O)NC2CCCN(Cc3ccccc3F)C2)n(C)n1 (centres undefined)	none (no result: bIAP inhibitor, bIAP activator)
CCCCOc1ccc(NC(=O)C(=O)NCCCn2ccnc2)cc1	none
C(=N\Nc1nc(-c2cccnc2)nc2ccccc12)/c1ccccc1	none (no result: bIAP inhibitor, bIAP activator)
COc1ccc(N2CCN(CC(=O)Nc3ccccc3C(=O)NCc3ccccc3)CC2)cc1	none (no result: bIAP inhibitor, bIAP activator)
COC(=O)CCC(=O)Nc1ccc2oc3c(c2c1)CCCC3	hIAP block 42 (no result: bIAP inhibitor, bIAP activator) | hIAP act confirm inactive
O=C(CNc1ccc(F)cc1Cl)Nc1cccc(S(=O)(=O)N2CCCCC2)c1	none (no result: bIAP inhibitor, bIAP activator)
COc1c(-c2ccc(O)c(O)c2)oc2cc(O)cc(O)c2c1=O	hIAP block 60 (no result: bIAP inhibitor, bIAP activator) | hIAP act confirm inactive
Cc1ccc(NC(=O)CCS(=O)(=O)c2cc3c(cc2Cl)NC(=O)CO3)cc1	hIAP block 37.2 (no result: bIAP inhibitor, bIAP activator) | hIAP act confirm inactive
CCOc1cccc2sc(Nc3nc4ccc(NC(C)=O)cc4s3)nc12	hIAP act 2.08 | hIAP act confirm inactive
COc1ccccc1NS(=O)(=O)c1cc([N+](=O)[O-])ccc1N/N=C/c1c[nH]c2ccccc12	none
O=C(NC(=S)NNC(=O)c1ccco1)c1ccccc1	hIAP act 2.03 (no result: bIAP inhibitor, bIAP activator) | hIAP act confirm inactive
CC(C)c1ccc(C(C(=O)NC2CCCCC2)N(C(=O)c2csnn2)C2CC2)cc1 (centres undefined)	none (no result: bIAP inhibitor, bIAP activator)
CC1=CC(C)(C)N2C(=O)C3(N=C(N)NC(Nc4ccccc4)=N3)c3cc(C)cc1c32 (centres undefined)	mIAP activ 2.2, bIAP activator 2.3
